Source: PubChem BioAssay
This is a sample that favours compounds with a hit; in the whole collection about 3.7% have one here.
GPR7 antagonist: GPR7 receptor antagonists, primary screen, cell-based, fluorescence, single concentration; inhibition, % at 4.4 µM; Neuropeptides B/W receptor type 1 (Homo sapiens), P48145; actives 1.1% (n = 290,000); GPR7-expressing cells, fluorescence antagonist assay; AID 1861, 2009; in the data active = inhibition above about 16%, passing the limit was not always enough;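 note: cells stimulated with the agonist NPW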
Target sequence (P48145 whole entry, looked up): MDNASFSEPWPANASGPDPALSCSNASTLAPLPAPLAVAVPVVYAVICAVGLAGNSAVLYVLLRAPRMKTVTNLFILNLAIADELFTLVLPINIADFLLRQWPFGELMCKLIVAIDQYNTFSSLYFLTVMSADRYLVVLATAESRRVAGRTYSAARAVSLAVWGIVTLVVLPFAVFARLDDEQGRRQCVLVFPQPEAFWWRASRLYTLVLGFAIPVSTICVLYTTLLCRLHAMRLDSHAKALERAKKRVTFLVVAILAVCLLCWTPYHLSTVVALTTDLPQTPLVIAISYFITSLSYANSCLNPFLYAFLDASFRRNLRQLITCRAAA
EP2 modulator: EP2 receptor modulators, cAMP readout, primary screen, cell-based, HTRF cAMP, PGE2 stimulation | AID 940, 2007 | EP2-expressing cells, cAMP HTRF FRET, PGE2 co-stimulation | induction, % at 25 µM | actives 0.83% (n = 260,000) | Prostaglandin E2 receptor EP2 subtype (Homo sapiens), P43116;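 active = compounds whose cAMP rise, as percent of the full-agonist control response, exceeds 60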;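 note: rat C6 glioma line stably carrying human EP2 under a CMV promoter; the protocol text gives 20 µM as final concentration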
PGE2 EP2 inh: human EP2 receptor antagonists, primary screen, TR-FRET cAMP, C6 glioma cells; inhibition, % at 25 µM; C6 glioma cells expressing human EP2; cells stimulated with saturating PGE2; actives 0.52% (n = 260,000); Prostaglandin E2 receptor EP2 subtype (Homo sapiens), P43116;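 active = percent inhibition above 40 after rounding to a whole number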;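 note: rat C6 glioma host cells with rolipram phosphodiesterase inhibitor present; the protocol text gives 20 µM as final concentration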
OX1R antag-1: antagonists of human orexin 1 receptor (OX1R); OX1R-expressing cells, FRET antagonist read-out; AID 485270, 2010; actives 1.8% (n = 330,000); inhibition, % at 6.6 µM; Orexin/Hypocretin receptor type 1 (Homo sapiens), O43613; in the data active = inhibition mostly above about 38%, no sharp cut-off; inactive = mostly below about 40%
Target sequence (O43613 whole entry, looked up): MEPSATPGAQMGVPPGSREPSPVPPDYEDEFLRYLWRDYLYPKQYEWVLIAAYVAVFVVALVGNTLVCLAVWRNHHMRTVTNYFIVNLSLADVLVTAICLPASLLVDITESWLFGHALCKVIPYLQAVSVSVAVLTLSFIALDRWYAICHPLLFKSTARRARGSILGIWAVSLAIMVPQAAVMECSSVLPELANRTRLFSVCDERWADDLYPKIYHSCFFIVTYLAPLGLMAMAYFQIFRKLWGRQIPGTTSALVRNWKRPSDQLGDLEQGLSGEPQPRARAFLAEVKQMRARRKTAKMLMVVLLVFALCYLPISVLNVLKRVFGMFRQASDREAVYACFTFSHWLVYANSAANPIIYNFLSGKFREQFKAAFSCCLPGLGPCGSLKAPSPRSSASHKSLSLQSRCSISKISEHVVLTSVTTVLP
OX1R antag-2: OX1R (HCRTR1) antagonists, primary screen, fluorescence, CHO/OX1R cells, Fluo-8 calcium, orexin A. Fluo-8 calcium fluorescence. Orexin/Hypocretin receptor type 1 (Homo sapiens), O43613. inhibition, % at 5 µM. actives 0.43% (n = 330,000);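 active = inhibition above its plate's threshold, mean inhibition of all tested compounds on the plate plus 3 SD, cut at about 37% in these data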
CHO parental Ca: ATP-evoked calcium signal inhibitors, parental CHO, primary screen, counter-screen for OX1R antagonist project, cell-based, fluorescence, Fluo-8 calcium dye. parental CHO-K1, ATP-induced calcium, Fluo-8 fluorescence. inhibition, % at 5.6 µM. actives 0.63% (n = 330,000). AID 463079, 2010;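 active = inhibition above that plate's mean sample inhibition plus 3 SD, cut at about 26% in these data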
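Assay system: parental CHO cells; Read-out basis: percent inhibition of ATP-evoked calcium rise, normalized to controls; Benchmarks: ATP and no-ATP DMSO wells; Compound dosing: single nominal dose of 5.6 µM per compound; Signal: Fluo-8 calcium dye fluorescence; Also added: ATP as calcium-mobilizing challenge; Repeats: singlicate.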
Of the large screens only hits and unclear results are named; the others gave an inactive call; ! = not confirmed by another sample.

Cc1nn2c(NC(C)C)c3c(nc2c1-c1ccccc1)CCC3	none
COC(=O)CCC(=O)OC1(C)C(=O)C=C2C=C(C3CC3)N(Cc3ccccc3)C=C2C1=O (centres undefined)	OX1R antag-1 76 (no result: GPR7 antagonist)
CN(c1ccc(OCC(=O)OCC(=O)Nc2ccc(F)cc2)cc1)S(=O)(=O)c1ccc(Cl)cc1	none
Cc1cccc(-c2cc3nc(C)cc(C)n3n2)c1	OX1R antag-1 65
COc1ccc(-c2nnc(-c3ccc(N(C)C)cc3)o2)cc1	none
CS(=O)(=O)c1ccc2nc(NC(=O)Nc3cccc(Cl)c3)sc2c1	OX1R antag-1 39, CHO parental Ca 33
COc1ccc(N2C(=O)CC(NCc3cccc(F)c3)C2=O)cc1 (centres undefined)	none (no result: GPR7 antagonist, EP2 modulator)
COc1ccc(C(=O)NCC(c2ccc3c(c2)OCO3)N2CCN(c3ccc(OC)cc3)CC2)cc1 (centres undefined)	none (no result: GPR7 antagonist, EP2 modulator, PGE2 EP2 inh)
O=C(NCc1ccccc1)C1CCCN(S(=O)(=O)c2ccc(F)cc2)C1 (centres undefined)	none (no result: EP2 modulator, PGE2 EP2 inh)
O=C(N/N=C/c1c[nH]c2ccccc12)c1ccc(Br)cc1	none (no result: EP2 modulator, PGE2 EP2 inh)
c1ccc2[nH]c3cc4ncnc4cc3nc2c1	OX1R antag-1 70
CC(C)[C@H](NC(=O)c1ccccc1Cl)C(=O)Nc1nc(-c2ccccn2)cs1	none
Cc1ccc2c(c1)c(C1=NC(=S)NC1=O)c(O)n2C	none
O=C(COc1ccccc1Cl)Nc1ccc2c(c1)OCCO2	EP2 modulator 63.9
CCc1cc2cc(C)cc(C)c2nc1SCC(=O)NCc1ccc2c(c1)OCO2	EP2 modulator 70.3 (no result: GPR7 antagonist, OX1R antag-1, OX1R antag-2, CHO parental Ca)
O=C(Nc1ccc(Nc2ccc3c(c2)C(=O)c2ccccc2C3=O)c2c1C(=O)c1ccccc1C2=O)c1ccccc1	PGE2 EP2 inh 44.5 (no result: GPR7 antagonist, OX1R antag-1, OX1R antag-2, CHO parental Ca)
CC(C)c1ccc2c(c1)CC[C@@H]1[C@](C)(CN)CCC[C@@]21C	PGE2 EP2 inh 90 (no result: GPR7 antagonist, OX1R antag-1, OX1R antag-2, CHO parental Ca)
COc1ccc(CNC(=O)CN(CC2CCCO2)C(=O)CNS(=O)(=O)c2ccc(C)cc2)cc1 (centres undefined)	none
CC(Sc1nc2ccccc2c(=O)n1CC1CCCO1)C(=O)N(C)c1ccccc1 (centres undefined)	OX1R antag-1 32.1 (no result: GPR7 antagonist, EP2 modulator, PGE2 EP2 inh)
COC(=O)c1ccccc1NC(=O)CSc1nc(-c2ccco2)cc(C(F)(F)F)n1	EP2 modulator 65!
O=C(NC(=S)NCc1ccc2c(c1)OCO2)c1ccccc1	none
CCOc1ccc(Cl)cc1S(=O)(=O)N1CCN(c2ccc(C)c(C)c2)CC1	none
CC(=O)c1sc(N2CCOCC2)nc1-c1ccccc1	none
O=C(Nc1cccc(C(F)(F)F)c1)C1CCN(S(=O)(=O)c2ccc(N3CCCC3=O)cc2)CC1	OX1R antag-2 48, CHO parental Ca 73 (no result: EP2 modulator, PGE2 EP2 inh)
ONC(=Nc1ccccc1Cl)c1ccccc1Cl	EP2 modulator 70.7
CNC(=S)NNC(=O)Cc1ccc(OC)cc1	none
Cc1ccc(-n2cccc2/C=C2\C(=N)N3N=C(C(C)C)SC3=NC2=O)cc1	none
CCOc1ccc2c(c1)c1nc3ccccc3nc1n2C	none (no result: EP2 modulator, PGE2 EP2 inh, OX1R antag-1, OX1R antag-2, CHO parental Ca)
Cc1cccc(NC(=S)/N=C(\N)Nc2nc(C)c3ccccc3n2)c1	OX1R antag-1 76
O=S1(=O)OC(c2ccc(O)cc2)(c2ccc(O)cc2)c2ccccc21	PGE2 EP2 inh 96 (no result: GPR7 antagonist, OX1R antag-1, OX1R antag-2, CHO parental Ca)
Brc1ccc(CSc2nnc(-c3ccccn3)n2Cc2ccco2)cc1	GPR7 antagonist 18
COc1c(F)c(F)c(C(=O)Nc2ccc(-c3nc4ccccc4[nH]3)cc2)c(F)c1F	none
CCCn1nnc(NC(=O)c2ccco2)n1	none
O=[N+]([O-])c1c(NCCCO)cc(Sc2ccc(Cl)cc2)c2nonc12	none
COC(=O)c1c(NC(=O)CC2SC(N)=NC2=O)sc2c1CCC(C)C2 (centres undefined)	none
CC(=O)c1cccc(NS(=O)(=O)c2ccc(-c3cnc(C4CC4)o3)cc2)c1	CHO parental Ca 50.1 (no result: EP2 modulator, PGE2 EP2 inh)
CCN(c1ccc(NC(=O)COC(=O)c2ccc([N+](=O)[O-])o2)cc1)C(C)C	none (no result: GPR7 antagonist, EP2 modulator, PGE2 EP2 inh)
CCC(C)c1ccc(C(C)NC(=S)NCc2ccc(F)cc2)cc1 (centres undefined)	none (no result: EP2 modulator, PGE2 EP2 inh)
O=C1c2cccc(O)c2C(=O)c2c(O[C@@H]3O[C@H](CO)[C@@H](O)[C@H](O)[C@H]3O)cccc21	PGE2 EP2 inh 52 (no result: GPR7 antagonist, OX1R antag-1, OX1R antag-2, CHO parental Ca)
Cc1cccc(-n2c(SCC(=O)Nc3nnc(C)s3)nnc2-c2ccoc2C)c1	none
Cc1cc(/C=C2\SC(=S)NC2=O)cc(C)c1O	OX1R antag-1 45.7
COc1cc(CN(C2CC2)S(=O)(=O)c2ccccc2Br)cc(OC)c1	none (no result: GPR7 antagonist, EP2 modulator, PGE2 EP2 inh)
COc1ccc(NC(=O)CSc2nc3ccc(C)cc3cc2C#N)cc1	none (no result: GPR7 antagonist, OX1R antag-1, OX1R antag-2, CHO parental Ca)
Cc1cc(Nc2ccc3c(c2)OCCO3)n2ncnc2n1	GPR7 antagonist 17
Cc1cc2c(cc1S(=O)(=O)N1CCN(c3ccccc3)CC1)OCCN2C	CHO parental Ca 34 (no result: EP2 modulator, PGE2 EP2 inh)
O=C(O)/C=C\c1ccccc1Oc1cccc(Cl)c1	none
O=C(CSc1nnc(COc2ccc(Cl)cc2)o1)N1CCCC1	none (no result: EP2 modulator, PGE2 EP2 inh)
O=C(Nc1ccncc1)c1ccc(-c2ccccc2)cc1	OX1R antag-2 47, CHO parental Ca 58
Cc1cc(N2C(=O)C(O)=C(C(=O)c3ccc(C)o3)C2c2cccs2)no1 (centres undefined)	PGE2 EP2 inh 55.5
Nc1ccccc1C#Cc1ccc([N+](=O)[O-])cc1	none (no result: GPR7 antagonist, EP2 modulator, PGE2 EP2 inh)
O=C(Nc1ccc(S(=O)(=O)N2CCOCC2)cc1)c1cc(-c2cc(Cl)ccc2O)n[nH]1	GPR7 antagonist 20
O=C(NC(=S)Nc1cccc([N+](=O)[O-])c1)C1CCCC1	GPR7 antagonist 20.3 (no result: EP2 modulator, PGE2 EP2 inh)
CN(C)CCCCN1CCc2c(n(C)c3ccccc23)C1=O	PGE2 EP2 inh 50.0 (no result: GPR7 antagonist, OX1R antag-1, OX1R antag-2, CHO parental Ca)
C=CCSc1nccc(=O)[nH]1	none
CCOC(=O)c1cc(-c2ccccc2)sc1NC(=S)Nc1cccc(C)n1	none
O=S(=O)(/C=C/c1ccccc1)c1ccccc1	none
CCc1ccc(S(=O)(=O)/N=C2\C=C(Nc3cccc(C(=O)O)c3)C(=O)c3ccccc32)cc1	OX1R antag-1 45.6 (no result: EP2 modulator, PGE2 EP2 inh)
O=C(Nc1nc2ccsc2c(=O)s1)c1ccco1	none
CCOc1ccccc1C(=O)Nc1cc(C(=O)NCC(C)C)ccc1Cl	OX1R antag-1 48
CCOC(=O)c1c(C)[nH]c(C(=O)COC(=O)c2ccc(O)cc2O)c1C	none
Cc1ccc(NC(=O)C2CCN(S(=O)(=O)c3ccc4c(c3)NC(=O)C(C)S4)CC2)cc1C (centres undefined)	CHO parental Ca 51.4 (no result: EP2 modulator, PGE2 EP2 inh)
